Data taken from ChEMBL document CHEMBL4680176, “Identification of DOT1L inhibitors by structure-based virtual screening adapted from a nucleoside-focused library” (Eur J Med Chem, 2020).
Values belong to the compound of their own block, whether it stands above or below them. Calls of active or inactive are those of the source. No cut-off for these calls is given here.

Experiments:
[1] = target: T1, Histone-lysine N-methyltransferase, H3 lysine-79 specific (Homo sapiens, UniProt Q8TEK3); test: Inhibition of recombinant human N-terminal GST-tagged DOT1L (1 to 420 residues) expressed in Escherichia coli BL21 (DE3) using nucleosome as substrate incubated for 1 hr in presence of [3H]-SAM by liquid scintillation counting method
Summary of the method: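 GST-tagged DOT1L catalytic domain (1-420), expressed in E. coli BL21(DE3) and Ni-affinity purified, used at 125 nM. Compound added before SAM start; 1 hr at room temperature. Product captured on P81 filters, NaHCO3-washed, and counted by scintillation.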
Target sequence in this assay (Q8TEK3 whole entry, the tested form may be a part): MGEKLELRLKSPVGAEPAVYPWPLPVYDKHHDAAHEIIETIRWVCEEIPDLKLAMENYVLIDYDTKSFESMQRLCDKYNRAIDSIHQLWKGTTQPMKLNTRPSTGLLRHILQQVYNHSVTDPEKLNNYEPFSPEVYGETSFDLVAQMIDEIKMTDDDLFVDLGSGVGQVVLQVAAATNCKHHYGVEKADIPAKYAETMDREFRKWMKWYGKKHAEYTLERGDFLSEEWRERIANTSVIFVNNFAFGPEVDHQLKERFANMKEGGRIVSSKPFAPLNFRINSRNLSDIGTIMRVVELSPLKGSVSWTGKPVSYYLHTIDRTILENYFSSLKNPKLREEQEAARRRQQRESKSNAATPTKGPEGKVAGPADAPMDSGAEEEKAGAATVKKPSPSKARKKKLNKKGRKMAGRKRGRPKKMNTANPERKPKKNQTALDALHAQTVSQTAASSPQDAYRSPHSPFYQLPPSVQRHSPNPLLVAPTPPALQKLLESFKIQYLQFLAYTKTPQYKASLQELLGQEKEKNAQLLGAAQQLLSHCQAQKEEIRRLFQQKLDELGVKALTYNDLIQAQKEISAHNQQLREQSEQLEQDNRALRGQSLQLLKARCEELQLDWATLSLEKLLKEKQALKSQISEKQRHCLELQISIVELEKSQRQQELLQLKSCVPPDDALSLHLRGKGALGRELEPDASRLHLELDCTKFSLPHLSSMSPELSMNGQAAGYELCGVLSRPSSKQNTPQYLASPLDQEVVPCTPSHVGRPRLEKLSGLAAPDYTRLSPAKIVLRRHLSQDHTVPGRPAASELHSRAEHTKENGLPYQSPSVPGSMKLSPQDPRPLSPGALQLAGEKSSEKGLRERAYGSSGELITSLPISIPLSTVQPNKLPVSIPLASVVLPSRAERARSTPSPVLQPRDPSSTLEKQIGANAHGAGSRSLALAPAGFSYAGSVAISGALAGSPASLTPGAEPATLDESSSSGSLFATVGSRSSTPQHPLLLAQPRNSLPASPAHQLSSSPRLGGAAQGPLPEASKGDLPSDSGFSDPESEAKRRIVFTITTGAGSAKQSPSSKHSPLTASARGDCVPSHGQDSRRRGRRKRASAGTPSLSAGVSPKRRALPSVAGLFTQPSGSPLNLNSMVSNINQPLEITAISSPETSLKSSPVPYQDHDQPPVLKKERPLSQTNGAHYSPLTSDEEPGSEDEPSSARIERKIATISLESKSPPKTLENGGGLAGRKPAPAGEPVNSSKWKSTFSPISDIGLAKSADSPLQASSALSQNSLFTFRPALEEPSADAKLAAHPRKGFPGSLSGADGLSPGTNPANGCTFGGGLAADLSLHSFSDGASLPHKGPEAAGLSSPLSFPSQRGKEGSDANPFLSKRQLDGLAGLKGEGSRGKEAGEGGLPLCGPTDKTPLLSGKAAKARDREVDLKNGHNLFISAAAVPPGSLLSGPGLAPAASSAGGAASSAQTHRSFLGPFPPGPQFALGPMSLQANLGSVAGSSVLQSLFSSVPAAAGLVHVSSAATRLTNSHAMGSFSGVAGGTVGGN

[2] = target: T1, Histone-lysine N-methyltransferase, H3 lysine-79 specific; test: Binding affinity to recombinant human N-terminal GST-tagged DOT1L (1 to 420 residues) expressed in Escherichia coli BL21 (DE3) assessed as increase in melting temperature at 100 uM incubated for 1 min by 1,8-ANS probe based thermal shift assay
Target sequence in this assay (Q8TEK3 whole entry, looked up, the tested form may be a part): as the sequence (Q8TEK3 whole entry, the tested form may be a part) above

[3] = target: T1, Histone-lysine N-methyltransferase, H3 lysine-79 specific; test: Binding affinity to recombinant human N-terminal GST-tagged DOT1L (1 to 420 residues) expressed in Escherichia coli BL21 (DE3) assessed as increase in melting temperature at 100 uM incubated for 1 min by 1,8-ANS probe based thermal shift assay
Target sequence in this assay (Q8TEK3 whole entry, looked up, the tested form may be a part): as the sequence (Q8TEK3 whole entry, the tested form may be a part) above

[4] = target: Protein arginine N-methyltransferase 3 (Homo sapiens, UniProt O60678); test: Inhibition of recombinant human PRMT3 using histone H4 as substrate by hotspot assay
[5] = target: DNA (cytosine-5)-methyltransferase 1 (Homo sapiens, UniProt P26358); test: Inhibition of recombinant human DNMT1 using poly(dl-dC) as substrate by hotspot assay
[6] = target: Histone-lysine N-methyltransferase EZH2 (Homo sapiens, UniProt Q15910); test: Inhibition of recombinant human EZH2 using core histone as substrate by hotspot assay
[7] = target: T2, Histone-lysine N-methyltransferase SETD7 (Homo sapiens, UniProt Q8WTS6); test: Inhibition of recombinant human SET7/9 using core histone as substrate by hotspot assay
T2 sequence (Q8WTS6 whole entry): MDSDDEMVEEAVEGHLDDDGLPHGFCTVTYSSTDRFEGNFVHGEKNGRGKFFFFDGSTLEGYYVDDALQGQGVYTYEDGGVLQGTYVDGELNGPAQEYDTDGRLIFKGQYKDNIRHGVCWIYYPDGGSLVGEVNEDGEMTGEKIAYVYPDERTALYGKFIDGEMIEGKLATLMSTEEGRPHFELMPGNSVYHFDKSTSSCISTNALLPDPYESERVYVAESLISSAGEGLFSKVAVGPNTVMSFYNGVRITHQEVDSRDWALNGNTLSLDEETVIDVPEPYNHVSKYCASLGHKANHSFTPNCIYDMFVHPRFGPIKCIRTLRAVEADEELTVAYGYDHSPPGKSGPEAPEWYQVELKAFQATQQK

[8] = target: T3, Histone-lysine N-methyltransferase EHMT2 (Homo sapiens, UniProt Q96KQ7); test: Inhibition of recombinant human G9a using histone H3 (1 to 21) as substrate by hotspot assay
T3 sequence (Q96KQ7 whole entry): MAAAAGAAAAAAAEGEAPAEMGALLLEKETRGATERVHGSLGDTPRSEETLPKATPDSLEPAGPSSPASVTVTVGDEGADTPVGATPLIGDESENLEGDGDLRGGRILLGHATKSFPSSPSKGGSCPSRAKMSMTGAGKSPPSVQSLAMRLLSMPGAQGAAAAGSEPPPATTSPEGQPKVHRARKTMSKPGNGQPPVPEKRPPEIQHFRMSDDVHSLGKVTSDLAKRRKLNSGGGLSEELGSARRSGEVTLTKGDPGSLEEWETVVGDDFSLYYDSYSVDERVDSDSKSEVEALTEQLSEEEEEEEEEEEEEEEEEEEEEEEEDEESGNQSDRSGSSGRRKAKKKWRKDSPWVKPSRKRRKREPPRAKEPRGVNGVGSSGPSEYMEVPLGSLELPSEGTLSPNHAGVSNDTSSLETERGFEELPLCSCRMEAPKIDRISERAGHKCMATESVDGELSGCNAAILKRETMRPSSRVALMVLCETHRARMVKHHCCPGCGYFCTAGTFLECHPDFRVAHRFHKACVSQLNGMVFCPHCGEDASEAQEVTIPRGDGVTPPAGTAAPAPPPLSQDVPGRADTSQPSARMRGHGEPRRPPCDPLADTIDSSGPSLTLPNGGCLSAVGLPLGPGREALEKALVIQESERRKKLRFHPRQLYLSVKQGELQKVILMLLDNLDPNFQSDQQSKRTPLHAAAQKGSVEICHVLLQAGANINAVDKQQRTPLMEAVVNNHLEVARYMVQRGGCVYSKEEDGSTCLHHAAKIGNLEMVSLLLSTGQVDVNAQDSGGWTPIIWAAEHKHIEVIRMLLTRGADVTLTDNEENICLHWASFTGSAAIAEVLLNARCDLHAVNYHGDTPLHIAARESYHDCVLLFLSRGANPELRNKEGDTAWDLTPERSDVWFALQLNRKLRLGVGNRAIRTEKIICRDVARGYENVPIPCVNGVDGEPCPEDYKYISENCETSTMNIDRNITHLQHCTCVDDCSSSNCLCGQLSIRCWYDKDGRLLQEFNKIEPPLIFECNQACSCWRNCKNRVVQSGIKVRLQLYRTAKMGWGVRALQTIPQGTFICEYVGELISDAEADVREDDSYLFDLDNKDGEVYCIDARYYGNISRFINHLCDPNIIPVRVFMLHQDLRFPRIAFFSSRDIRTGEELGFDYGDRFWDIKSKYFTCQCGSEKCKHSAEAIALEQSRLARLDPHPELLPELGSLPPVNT

[9] = target: T1, Histone-lysine N-methyltransferase, H3 lysine-79 specific; test: Inhibition of recombinant human N-terminal GST-tagged DOT1L (1 to 420 residues) expressed in Escherichia coli BL21 (DE3) using histone as substrate incubated for 1 hr by MTase-glo based luminescence assay
Target sequence in this assay (Q8TEK3 whole entry, the tested form may be a part): as the sequence (Q8TEK3 whole entry, the tested form may be a part) above

[10] = target: Protein arginine N-methyltransferase 5 (Homo sapiens, UniProt O14744); test: Inhibition of recombinant human PRMT5 using histone H2A as substrate by hotspot assay
[11] = target: T4, Histone H3 methyltransferase DOT1 variant d (Mus musculus) (UniProt Q679P4); test: Inhibition of DOT1L in mouse bone marrow cell transformed with MLL-AF9 cells assessed as reduction in H3K36 methylation at 100 uM measured upto 9 days by Western blot analysis; assay type: cell-based; conditions: time day <=9
T4 sequence (whole entry): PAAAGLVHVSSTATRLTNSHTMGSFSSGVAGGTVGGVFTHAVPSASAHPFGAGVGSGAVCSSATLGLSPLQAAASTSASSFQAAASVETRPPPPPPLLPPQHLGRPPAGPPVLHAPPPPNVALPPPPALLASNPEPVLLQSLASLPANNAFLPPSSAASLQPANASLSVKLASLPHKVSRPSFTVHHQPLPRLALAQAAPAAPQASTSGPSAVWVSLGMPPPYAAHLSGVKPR

[12] = target: T4, Histone H3 methyltransferase DOT1 variant d (Mus musculus); test: Inhibition of DOT1L in mouse bone marrow cell transformed with MLL-AF9 cells assessed as reduction in H3K27 methylation at 100 uM measured upto 9 days by Western blot analysis; assay type: cell-based; conditions: time day <=9
[13] = target: T4, Histone H3 methyltransferase DOT1 variant d (Mus musculus); test: Inhibition of DOT1L in mouse bone marrow cell transformed with MLL-AF9 cells assessed as reduction in H3K79 methylation at 100 uM measured upto 9 days by Western blot analysis; assay type: cell-based; conditions: time day <=9, TDE = time-dependent effect
[14] = target: T5, Protein arginine N-methyltransferase 7 (Homo sapiens, UniProt Q9NVM4); test: Inhibition of recombinant human PRMT7 using GST-GAR as substrate by hotspot assay
T5 sequence (Q9NVM4 whole entry): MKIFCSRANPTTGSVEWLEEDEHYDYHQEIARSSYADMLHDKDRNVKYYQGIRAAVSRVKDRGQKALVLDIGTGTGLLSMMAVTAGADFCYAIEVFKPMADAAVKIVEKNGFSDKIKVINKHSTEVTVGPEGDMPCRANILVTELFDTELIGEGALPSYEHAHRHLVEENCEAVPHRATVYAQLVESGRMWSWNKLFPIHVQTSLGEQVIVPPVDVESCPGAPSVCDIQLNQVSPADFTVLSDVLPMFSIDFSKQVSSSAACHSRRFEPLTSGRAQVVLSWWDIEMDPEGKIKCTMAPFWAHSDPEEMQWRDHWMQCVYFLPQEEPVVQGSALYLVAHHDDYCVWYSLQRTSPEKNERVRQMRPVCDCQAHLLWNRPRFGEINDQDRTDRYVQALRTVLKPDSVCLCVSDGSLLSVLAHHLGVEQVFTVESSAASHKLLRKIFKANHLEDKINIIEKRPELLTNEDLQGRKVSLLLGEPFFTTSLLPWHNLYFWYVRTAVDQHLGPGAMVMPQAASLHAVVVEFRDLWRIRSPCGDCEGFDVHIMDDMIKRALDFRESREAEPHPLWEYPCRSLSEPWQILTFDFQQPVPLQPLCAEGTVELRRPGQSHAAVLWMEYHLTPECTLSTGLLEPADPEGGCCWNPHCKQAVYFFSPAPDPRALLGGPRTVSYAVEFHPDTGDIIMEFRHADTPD

[15] = target: Protein arginine N-methyltransferase 8 (Homo sapiens, UniProt Q9NR22); test: Inhibition of recombinant human PRMT8 using histone H4 as substrate by hotspot assay
Chain of Protein arginine N-methyltransferase 8 (Q9NR22 whole entry): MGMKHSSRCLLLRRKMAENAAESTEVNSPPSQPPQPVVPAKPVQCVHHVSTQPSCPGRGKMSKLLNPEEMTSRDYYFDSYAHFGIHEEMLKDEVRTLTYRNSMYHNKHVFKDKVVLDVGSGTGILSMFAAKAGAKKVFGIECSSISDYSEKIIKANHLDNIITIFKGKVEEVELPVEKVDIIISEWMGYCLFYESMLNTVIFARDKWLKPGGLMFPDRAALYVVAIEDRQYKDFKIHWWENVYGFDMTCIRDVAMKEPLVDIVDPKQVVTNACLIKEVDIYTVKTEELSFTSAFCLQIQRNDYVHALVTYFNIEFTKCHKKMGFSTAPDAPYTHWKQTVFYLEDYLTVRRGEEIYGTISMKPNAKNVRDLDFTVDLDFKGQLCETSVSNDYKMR

Chain of Histone-lysine N-methyltransferase EZH2 (Q15910 whole entry): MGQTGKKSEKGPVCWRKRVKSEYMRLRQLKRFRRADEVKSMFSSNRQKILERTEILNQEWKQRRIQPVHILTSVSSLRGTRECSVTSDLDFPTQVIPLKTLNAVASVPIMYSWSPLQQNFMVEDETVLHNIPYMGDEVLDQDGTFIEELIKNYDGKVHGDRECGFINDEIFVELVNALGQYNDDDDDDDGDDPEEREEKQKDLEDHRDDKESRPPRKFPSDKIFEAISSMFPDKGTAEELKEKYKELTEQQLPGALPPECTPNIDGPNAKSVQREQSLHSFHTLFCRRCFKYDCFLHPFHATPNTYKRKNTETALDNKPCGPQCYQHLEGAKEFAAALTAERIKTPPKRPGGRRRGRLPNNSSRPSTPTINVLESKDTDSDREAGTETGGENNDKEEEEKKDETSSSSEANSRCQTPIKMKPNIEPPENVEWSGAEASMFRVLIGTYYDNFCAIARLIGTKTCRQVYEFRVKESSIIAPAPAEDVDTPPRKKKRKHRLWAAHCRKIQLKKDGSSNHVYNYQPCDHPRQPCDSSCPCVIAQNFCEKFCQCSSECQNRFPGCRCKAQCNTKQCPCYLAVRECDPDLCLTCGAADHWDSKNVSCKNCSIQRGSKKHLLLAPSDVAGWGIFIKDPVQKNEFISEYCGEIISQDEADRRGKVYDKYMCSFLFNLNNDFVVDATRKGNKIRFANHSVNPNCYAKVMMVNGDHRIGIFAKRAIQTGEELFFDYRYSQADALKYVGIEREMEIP
Chain of DNA (cytosine-5)-methyltransferase 1 (P26358 whole entry): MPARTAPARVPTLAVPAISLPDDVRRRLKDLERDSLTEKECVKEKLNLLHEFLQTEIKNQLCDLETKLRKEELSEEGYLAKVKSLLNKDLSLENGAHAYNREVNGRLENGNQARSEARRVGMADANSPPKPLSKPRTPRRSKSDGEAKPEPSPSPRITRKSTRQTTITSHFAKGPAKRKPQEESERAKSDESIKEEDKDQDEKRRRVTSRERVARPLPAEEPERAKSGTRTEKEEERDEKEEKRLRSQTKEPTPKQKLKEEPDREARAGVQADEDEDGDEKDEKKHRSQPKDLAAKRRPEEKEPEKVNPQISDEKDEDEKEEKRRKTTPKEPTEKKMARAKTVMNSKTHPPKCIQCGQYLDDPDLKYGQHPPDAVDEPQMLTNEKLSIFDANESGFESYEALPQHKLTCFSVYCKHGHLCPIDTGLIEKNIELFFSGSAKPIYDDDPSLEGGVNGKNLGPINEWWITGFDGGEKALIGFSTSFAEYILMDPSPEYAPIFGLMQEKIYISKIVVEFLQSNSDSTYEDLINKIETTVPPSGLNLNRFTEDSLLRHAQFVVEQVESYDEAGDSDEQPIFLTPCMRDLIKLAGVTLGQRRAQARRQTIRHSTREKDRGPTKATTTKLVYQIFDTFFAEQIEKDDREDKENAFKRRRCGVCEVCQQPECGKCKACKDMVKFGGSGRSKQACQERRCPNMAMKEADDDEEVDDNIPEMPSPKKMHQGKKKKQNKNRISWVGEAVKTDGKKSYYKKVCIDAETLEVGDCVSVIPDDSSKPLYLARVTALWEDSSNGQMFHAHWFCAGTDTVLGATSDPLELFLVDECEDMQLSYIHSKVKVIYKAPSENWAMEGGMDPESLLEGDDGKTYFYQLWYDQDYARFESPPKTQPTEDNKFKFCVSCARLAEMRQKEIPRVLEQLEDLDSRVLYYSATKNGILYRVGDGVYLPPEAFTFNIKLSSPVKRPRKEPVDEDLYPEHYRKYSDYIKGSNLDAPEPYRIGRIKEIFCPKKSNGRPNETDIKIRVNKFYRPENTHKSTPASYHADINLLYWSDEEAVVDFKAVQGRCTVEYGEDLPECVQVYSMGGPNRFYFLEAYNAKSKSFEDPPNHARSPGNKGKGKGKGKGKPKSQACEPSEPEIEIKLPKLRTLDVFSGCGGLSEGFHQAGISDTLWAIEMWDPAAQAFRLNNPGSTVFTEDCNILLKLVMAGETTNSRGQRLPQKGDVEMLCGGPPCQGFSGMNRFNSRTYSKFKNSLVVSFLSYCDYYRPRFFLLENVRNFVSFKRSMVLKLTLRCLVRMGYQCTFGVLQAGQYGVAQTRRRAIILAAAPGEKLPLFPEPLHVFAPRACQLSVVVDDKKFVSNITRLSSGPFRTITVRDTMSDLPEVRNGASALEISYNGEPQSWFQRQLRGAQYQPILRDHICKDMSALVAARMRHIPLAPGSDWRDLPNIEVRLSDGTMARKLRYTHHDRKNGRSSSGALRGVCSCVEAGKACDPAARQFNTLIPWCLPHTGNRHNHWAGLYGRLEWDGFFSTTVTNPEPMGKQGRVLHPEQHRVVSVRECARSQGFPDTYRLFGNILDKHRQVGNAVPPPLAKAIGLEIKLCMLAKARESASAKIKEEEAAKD
Chain of Protein arginine N-methyltransferase 3 (O60678 whole entry): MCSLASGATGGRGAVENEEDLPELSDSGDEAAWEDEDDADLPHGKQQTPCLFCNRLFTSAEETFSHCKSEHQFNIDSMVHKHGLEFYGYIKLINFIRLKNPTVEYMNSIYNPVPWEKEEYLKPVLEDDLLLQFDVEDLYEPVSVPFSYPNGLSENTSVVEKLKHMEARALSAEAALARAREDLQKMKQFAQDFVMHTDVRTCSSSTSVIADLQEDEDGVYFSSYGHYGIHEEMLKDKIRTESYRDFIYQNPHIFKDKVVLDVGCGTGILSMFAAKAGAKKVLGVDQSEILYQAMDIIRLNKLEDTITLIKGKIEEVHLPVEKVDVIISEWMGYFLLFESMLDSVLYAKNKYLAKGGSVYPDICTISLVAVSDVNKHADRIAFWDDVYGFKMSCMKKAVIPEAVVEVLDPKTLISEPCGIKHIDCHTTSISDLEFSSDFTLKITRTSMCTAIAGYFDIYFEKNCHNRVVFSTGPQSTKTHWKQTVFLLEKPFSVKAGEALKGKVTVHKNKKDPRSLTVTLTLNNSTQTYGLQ

IC50 [1]: 85.3 µM
Activity [2]: Active
Compound: Nc1ncnc2c1ncn2[C@@H]1O[C@H](C(=O)N2CCC[C@H]2C(=O)OCc2ccccc2)[C@@H](O)[C@H]1O

Activity [3]: Active
IC50 [1]: 710 µM
Compound: O=C(Nc1ccn(CCCN2CCC(c3ccccc3)CC2)c(=O)n1)OCc1ccccc1

IC50 [1]: 90.4 µM
Activity [2]: Active
Compound: Nc1ncnc2c1ncn2[C@@H]1O[C@H](CNCc2ccc(OCC(=O)Nc3nccs3)cc2)[C@@H](O)[C@H]1O

IC50 [1]: 168 µM
Activity [2]: Active
Compound: Nc1ncnc2c1ncn2[C@@H]1O[C@H](CNC(=O)[C@@H](N)Cc2ccc(C(F)(F)F)cc2)[C@@H](O)[C@H]1O

Compound: Nc1ncnc2c1ncn2[C@@H]1O[C@H](CSCC[C@H](N)C(=O)O)[C@@H](O)[C@H]1O [S-ADENOSYLHOMOCYSTEINE]
IC50 ([4]; read-out: IC50): 0.76 µM

Compound: CC(C)(C)c1ccc(NC(=O)c2ncn(CC(=O)NCc3ccc4[nH]ncc4c3)n2)cc1
IC50 [4]: Not Active
IC50 [5]: Not Active
IC50 ([6]; read-out: IC50): > 250 µM
IC50 [7]: Not Active
IC50 ([8]; read-out: IC50): > 250 µM
IC50 [9]: 22.4 µM
IC50 [10]: Not Active

inhibition [11]: inactive
IC50 [1]: 54.9 µM
inhibition [12]: inactive
inhibition [13]: Tde
Activity [2]: Active
Compound: Nc1ncnc2c1ncn2[C@@H]1O[C@H](CNCc2ccc(OCC(=O)Nc3ccccn3)cc2)[C@@H](O)[C@H]1O

Compound: Cc1ccc(NC(=O)c2ncn(CC(=O)NCCn3cnc4[nH]ccc4c3=O)n2)cc1C
IC50 [9]: 138 µM

Compound: Cc1ccc(NC(=O)c2ncn(CC(=O)NCc3ccc4[nH]ncc4c3)n2)cc1C
IC50 [9]: 36.9 µM

IC50 [1]: 120 µM
Activity [2]: Active
Compound: Nc1ncnc2c1ncn2[C@@H]1O[C@H](CNCc2ccc(OCc3ccccc3)cc2)[C@@H](O)[C@H]1O

Compound: CC(C)(C)c1ccc(NC(=O)c2ncn(CC(=O)NCc3ccc4c(c3)OCO4)n2)cc1
IC50 [9]: 23.5 µM

Compound: Cc1ccc2nc(NC(=O)c3ncn(CC(=O)NCc4ccc5c(c4)OCO5)n3)[nH]c2c1
IC50 [9]: 55.6 µM

Compound: Cc1ccc(NC(=O)c2ncn(CC(=O)NCc3ccc4c(c3)OCO4)n2)cc1C
Activity [3]: Active
IC50 [1]: 82.9 µM
IC50 [9]: 40.8 µM

Compound: CC(C)(C)c1ccc(NC(=O)c2ncn(CC(=O)NCc3ccc4c(N)nccc4c3)n2)cc1
IC50 ([4]; read-out: IC50): 25.3 µM
IC50 [5]: Not Active
IC50 [6]: Not Active
IC50 ([7]; read-out: IC50): 79.8 µM
IC50 ([14]; read-out: IC50): 61.5 µM
IC50 ([8]; read-out: IC50): 61.4 µM
IC50 [9]: 19.5 µM
IC50 [15]: 53.6 µM
IC50 ([10]; read-out: IC50): 113 µM

IC50 [1]: 57 µM
Activity [2]: Active
Compound: Nc1ncnc2c1ncn2[C@@H]1O[C@H](CNC(=O)[C@@H](N)Cc2ccc(C(=O)c3ccccc3)cc2)[C@@H](O)[C@H]1O

IC50 [1]: 32.4 µM
Activity [2]: Active
Compound: Nc1ncnc2c1ncn2[C@@H]1O[C@H](CNCc2ccc(-c3cc(C(F)(F)F)ccc3Cl)o2)[C@@H](O)[C@H]1O

Compound: Cc1ccc(NC(=O)c2ncn(CC(=O)NCc3ccc4c(N)nccc4c3)n2)cc1C
IC50 [4]: Not Active
IC50 ([14]; read-out: IC50): 69.4 µM
IC50 [9]: 69.2 µM
IC50 [15]: 216 µM
IC50 [10]: Not Active

Activity [3]: Active
IC50 [1]: 677 µM
Compound: O=C(Nc1ccn(CCCNCc2ccc3c(c2)OCO3)c(=O)n1)OCc1ccccc1

Compound: Nc1nccc2cc(CNC(=O)Cn3cnc(C(=O)NC4CCCCC4)n3)ccc12
IC50 [4]: Not Active
IC50 [14]: Not Active
IC50 [9]: > 100 µM
IC50 [15]: 94.9 µM
IC50 [10]: Not Active

Compound: O=C(Cn1cnc(C(=O)NC2CCCCC2)n1)NCc1ccc2c(c1)OCO2
IC50 [9]: > 100 µM

Compound: Cc1ccc(NC(=O)c2ncn(CC(=O)NCCn3ccc4c(N)ncnc43)n2)cc1C
IC50 [4]: Not Active
IC50 ([5]; read-out: IC50): > 250 µM
IC50 [6]: Not Active
IC50 [7]: Not Active
IC50 [8]: Not Active
IC50 [9]: 10.9 µM
IC50 [10]: Not Active

Activity [3]: Active
IC50 [1]: 130 µM
Compound: Cc1ccc(NC(=O)c2ncn(CC(=O)NCc3nc4ccccc4[nH]3)n2)cc1C

Compound: O=C(Cn1cnc(C(=O)NC2CCCCC2)n1)NCc1ccc2[nH]ncc2c1
IC50 [9]: > 100 µM

Compound: Nc1ncnc2c1ccn2CCNC(=O)Cn1cnc(C(=O)NC2CCCCC2)n1
IC50 [9]: > 100 µM
